Screening results from PubChem.
PME-1 primary: PME-1 inhibitors via competitive probe labeling, primary screen, biochemical, fluorescence polarization, FP-Rh probe, HTS; recombinant PME-1; Protein phosphatase methylesterase 1 (Homo sapiens), Q9Y570; inhibition, % at 5.9 µM; 320,000 compounds, 0.53% hits;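 active = inhibition above the campaign mean of all compounds plus 3 SD, cut at about 26% in these data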;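 also: competitive labeling of PME-1 active site by serine hydrolase directed probe; 0% = PME-1 with DMSO and 100% = wells lacking PME-1 enzyme; inhibitors block probe labeling so polarization falls and inhibition rises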
SIAE inh: human SIAE inhibitors, primary screen, biochemical, fluorescence polarization, FP-Rh probe, 1536-well HTS | AID 1053197, 2014 | Sialate O-acetylesterase (Homo sapiens), Q9HAT2 | SIAE FP-Rh probe binding | inhibition, % at 9.66 µM | 370,000 compounds, 0.69% hits;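 active = inhibition above a cutoff: mean of compounds within the control limits plus 3 SD of those, cut at about 17% in these data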;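 also: 0% = plate median of compound wells and 100% = probe without SIAE protein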
Target sequence (Q9HAT2 whole entry, looked up): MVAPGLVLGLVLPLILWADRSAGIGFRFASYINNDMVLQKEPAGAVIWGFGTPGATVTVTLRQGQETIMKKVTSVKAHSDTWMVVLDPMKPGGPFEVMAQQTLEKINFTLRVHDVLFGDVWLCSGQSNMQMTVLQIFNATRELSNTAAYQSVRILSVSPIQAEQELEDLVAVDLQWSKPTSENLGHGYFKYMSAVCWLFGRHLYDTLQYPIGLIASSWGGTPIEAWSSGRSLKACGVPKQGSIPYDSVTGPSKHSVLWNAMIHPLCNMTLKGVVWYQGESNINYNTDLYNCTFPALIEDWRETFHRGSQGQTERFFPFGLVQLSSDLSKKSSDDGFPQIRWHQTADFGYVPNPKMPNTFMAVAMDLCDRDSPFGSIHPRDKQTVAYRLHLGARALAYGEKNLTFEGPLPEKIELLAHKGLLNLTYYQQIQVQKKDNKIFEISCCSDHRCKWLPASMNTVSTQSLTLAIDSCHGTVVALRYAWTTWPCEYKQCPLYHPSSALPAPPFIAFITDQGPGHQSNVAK
TCR-CD3 inh: inhibitors of human TCR-CD3 interaction, primary screen, biochemical, fluorescence, TAMRA-labeled TCR probe; inhibition, % at 9.4 µM; 360,000 compounds, 0.37% hits; AID 651800, 2012; in the data active = inhibition above about 19%;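 also: recombinant mutant TCR 2C K166C tagged with TAMRA read by polarization; 0% = receptor in buffer alone and 100% = receptor with positive control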
Fam108B inh: mouse Fam108B serine hydrolase inhibitors, primary screen, counter-screen for RBBP9 inhibitor project, biochemical, fluorescence polarization. recombinant Fam108B, FP-Rh probe fluorescence polarization. inhibition, % at 9.51 µM. 300,000 compounds, 0.33% hits;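 active = inhibition above the screen mean inhibition plus 3 SD, computed separately per campaign, cut at about 18% in these data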;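 also: inhibitors lower polarization as less probe binds the enzyme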
ABHD4 inh: ABHD4 inhibitors, primary screen, biochemical, fluorescence polarization, mouse | AID 720543, 2013 | inhibition, % at 8.92 µM | 370,000 compounds, 0.54% hits | (Lyso)-N-acylphosphatidylethanolamine lipase (Mus musculus), Q8VD66 | purified mABHD4, FP-Rh probe fluorescence polarization;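 active = inhibition exceeding the mean over every tested compound plus 3 SD, cut at about 30% in these data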;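 also: 0% = plate median of compound wells and 100% = S159A mutant with DMSO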
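assay system = mABHD4 protein | compound dosing = single nominal dose of 8.92 µM, 0.89% DMSO final | read-out basis = percent inhibition of probe binding, normalized to plate controls | schedule = Enzyme–compound pre-incubation 45 min, then probe 60 min, both 25 °C | detection = fluorescence polarization, excitation 525 nm, emission 598 nm, BODIPY TMR filters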
HTRA1 inh: HTRA1 serine protease inhibitors, primary screen, biochemical, fluorescence polarization, HTS. Q92743. recombinant HTRA1, FP-rhodamine activity-based probe. inhibition, % at 5.96 µM. 340,000 compounds, 0.5% hits. AID 504803, 2011; in the data active = inhibition above about 36%;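 also: 0% = enzyme with DMSO and 100% = wells lacking enzyme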
Fam108b inh conf: mouse Fam108b serine hydrolase inhibitors, confirmation, counter-screen for RBBP9 inhibitor project, biochemical, fluorescence polarization, triplicate; inhibition, % at 9.51 µM; 930 compounds, 44% hits; AID 1978, 2009; recombinant Fam108b, FP-Rh probe fluorescence polarization; shares compounds with Fam108B inh;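 active = inhibition above a limit from the primary screen, the mean over all compounds plus 3 SD, cut at about 19% in these data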;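 also: 0% = median of active Fam108b wells and 100% = catalytically dead S170A mutant; inhibitors free the probe so polarization falls as inhibition rises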
Fam108b ABPP HTS: inhibition of mouse Fam108b by HTS hits, late-stage follow-up, biochemical, gel-based ABPP, soluble recombinant form; 260 compounds, 44% hits; shares compounds with Fam108B inh; fluorophosphonate probe; inhibition, % at 20 µM; in the data active = inhibition above about 40%
Active calls of the source: *; . = not tested or not shown. Most compounds without a hit are left out; they make up all but 1.8% or so of the library.

SMILES	PME-1 primary	SIAE inh	TCR-CD3 inh	Fam108B inh	ABHD4 inh	HTRA1 inh	Fam108b inh conf	others
CCc1ncc(CN2CCCCC2C(=O)Nc2ccc(Oc3ccccc3)nc2)cn1 (configuration not stated)	3	2	2	3	0	-2	.
COc1cc2c(c(OC)c1OC)C1(CCCCC1)CC2NCC=C(C)C (configuration not stated)	.	-1	2	.	-3	.	.
COc1ccc2c(c1)C(=NNc1ccc(C(=O)O)cc1)c1cc(OC)ccc1-2	-34	-8	-2	30*	10	-12	30*	Fam108b ABPP HTS=0
CC(=O)Nc1ccc(S(=O)(=O)N(C)c2ccc(OCC(=O)NCCc3ccccc3F)cc2)cc1	.	-9	1	.	-6	-16	.
COC(=O)[C@]12C[C@H](CC(=O)NCC3CCCCC3)C(=O)N(Cc3ccc(Cl)cc3Cl)C1=C[C@H](C(C)C)O[C@@H]2C1CC1	.	-4	.	.	-10	.	.
CCOC(=O)NC1(NC(C)C)Oc2ccccc2O1	0	6	3	2	15	11	.
COc1ccccc1S(=O)(=O)N(C)C[C@@H]1OCc2cnnn2CCCC(=O)N([C@H](C)CO)C[C@H]1C	.	6	0	.	-4	8	.
O=c1[nH]c(C2CCN(S(=O)(=O)c3ccccc3F)CC2)nc2c1nnn2Cc1ccc2c(c1)OCCO2	7	2	10	0	-2	-2	.
O=C1NN(c2ccccc2)C(=O)/C1=C/c1ccc(Sc2cccc3ccccc23)o1	10	8	6	29*	16	-22	4
CC1=CC(C#N)(C#N)C(C#N)(C#N)C(c2ccccc2)N1 (configuration not stated)	50*	.	.	43*	.	.	-2
Cc1ccc(N=Nc2ccc3ccccc3c2O)cc1	-5	-7	-5	28*	-1	11	9
O=C(c1cccc(S(=O)(=O)N2CCOCC2)c1)N(Cc1nnc(-c2ccccc2Cl)o1)C1CC1	-1	6	8	1	-1	5	.
COC(=O)[C@]12C[C@H](CC(=O)N3CCC(c4ccccc4)CC3)C(=O)N(Cc3ccc(Cl)cc3Cl)C1=C[C@H](C(C)(C)C)O[C@@H]2C	.	-2	.	.	2	.	.
COc1ccc(N=C2NC(=O)S/C2=C\c2ccc(N(C)C)cc2)cc1	47*	12	6	32*	9	5	28*
O=C(c1ccco1)N1CCN(c2nc3ccccc3n3nnnc23)CC1	13	0	0	1	6	-2	.
CC(C)CNc1cccc2c1S(=O)(=O)N(Cc1cn(Cc3ccc(C(F)(F)F)cc3)nn1)Cc1ccccc1O2	.	2	.	.	7	.	.
Clc1ccc2c(NNc3ccccc3Cl)ccnc2c1	-1	4	-1	0	-6	10	.
CC(NC(=O)/C(C#N)=C/c1ccc(Cl)c([N+](=O)[O-])c1)c1ccccc1 (configuration not stated)	-4	-6	-5	-2	6	.	.
O=C1c2ccccc2-c2onc3ccc(NCCCn4ccnc4)c1c23	109*	.	.	122*	.	.	150*	Fam108b ABPP HTS=80*
Nc1nc(CSc2nc3ccccc3s2)nc(Nc2ccccc2)n1	-57	.	.	-14	.	.	.
CCN(CC)c1ccc(/C=C(/C#N)c2nc3ccccc3[nH]2)c(OC(C)C)c1	9	5	-6	20*	21	20	0
Cc1ccc(Cn2nnc3c(=O)[nH]c(C4CCCN(C(=O)Nc5ccc(F)cc5)C4)nc32)cc1 (configuration not stated)	-2	-1	4	-3	-2	2	.
CCOC(=O)c1sc(NC(=O)c2ccc(Cl)s2)cc1C	-6	1	6	-1	-4	-7	.
O=C(CCl)Nc1nc(-c2ccco2)c(-c2ccco2)s1	-7	2	5	19*	10	0	7
O=C(N/C(=C\c1ccccc1)C(=O)N1CCOCC1)c1ccco1	-12	-1	-6	42*	2	-2	0
SMILES	PME-1 primary	SIAE inh	TCR-CD3 inh	Fam108B inh	ABHD4 inh	HTRA1 inh	Fam108b inh conf	others
CCN(CC)S(=O)(=O)c1ccc(Nc2nc3ccccc3n3nnnc23)cc1	10	-19	-3	26*	6	9	13
Cc1nn(-c2ccccc2)c(N2CCCC2)c1/C=N/NC(=O)c1cccc(S(=O)(=O)Nc2ccc(Cl)cc2)c1	15	-10	8	22*	0	-13	-6
CC(=O)NC1=NN(C(C)=O)C(C)(c2ccco2)S1 (configuration not stated)	4	-5	-5	22*	1	-2	3
Nc1ccc(NC(=O)c2ccc(C(=O)Nc3ccc(N)cc3)cc2)cc1	0	-4	-5	1	-15	-6	.
COC(=O)[C@]12C[C@H](CC(=O)NCc3cccs3)C(=O)N(Cc3ccco3)C1=C[C@H](C(C)C)O[C@@H]2C1CC1	.	1	.	.	-4	.	.
COC1=C(Br)C(=O)c2nc(C)ccc2C1=O	.	-7	19*	.	21	16	.
Cc1cc(Cl)c(S(=O)(=O)Nc2ccc3c(c2)OCO3)cc1OCC(N)=O	5	-5	3	5	0	0	.
CCOC(=O)Cn1cc(CN2C(C(=O)OC)CN(Cc3ccccc3)CCS2(=O)=O)nn1 (configuration not stated)	.	1	.	.	2	.	.
Clc1ccc2nc(-c3ccc(Cl)nc3)[nH]c2c1	-31	-13	0	0	-12	-20	.
CCOC(=O)CC[C@@H]1CC[C@]2(CCCN(Cc3ccc(Cl)cc3)C2)O1	.	0	.	.	3	.	.
Cc1cc(C=O)c(C)n1-c1cccc(C(=O)O)c1	-6	-4	-6	1	6	9	.
COc1ccc(C2=NN(S(C)(=O)=O)C(c3ccc4nccnc4c3)C2)cc1 (configuration not stated)	1	2	6	-1	-3	-2	.
O=c1[nH][nH]c2c(N=Cc3ccccc3O)ccc(F)c12	.	.	.	.	.	47*	.
